{"data": "Published values of several laboratories", "observed": "cell growth or viability", "note": "Each line is one published result; the experiments were not run side by side."}
{"Compound": "C[C@H]1O[C@H](Oc2c(-c3ccc(O)c(O)c3)oc3cc(O)cc(O)c3c2=O)[C@@H](O)[C@@H](O)[C@@H]1O", "cell line": "SW780", "technique": "ATP luminescence", "time": "72 h", "IC50": "190 µM"}
{"Compound": "COCCOCOc1cc(OCc2ccc(Br)cc2)c(C(=O)/C=C/c2ccc(C(=O)O)cc2)cc1C12CC3CC(CC(C3)C1)C2", "cell line": "Jurkat", "technique": "ATP luminescence", "time": "24 h", "IC50": "0.84 µM"}
{"Compound": "COc1c2c(cc3c1OCO3)[C@]13C=C[C@H](OC)C[C@@H]1[N@](C2)C[C@H]3OC(=O)c1ccco1", "cell line": "MOLT-4", "technique": "WST-1", "IC50": "> 10 µM"}
{"Compound": "CC1=C2C[C@H]3[C@@H](CC=C4C[C@@H](O)CC[C@@]43C)[C@@H]2CC[C@]12O[C@@H]1C[C@H](C)CN[C@H]1[C@H]2C", "cell line": "MIA PaCa-2", "technique": "MTS", "time": "96 h", "IC50": "17.1 µM"}
{"Compound": "N.N.[Cl][Pt][Cl]", "cell line": "PLC", "time": "48 h", "IC50": "47.2 µM"}
{"Compound": "COCCOCOc1cc(O)c(-c2cc(-c3ccc(C(=O)O)cc3)n(C)n2)cc1C12CC3CC(CC(C3)C1)C2", "cell line": "Jurkat", "technique": "ATP luminescence", "time": "24 h", "IC50": "4.73 µM"}
{"Compound": "Cl.O[C@]12C=C(c3nccc4c3[nH]c3ccccc34)[C@@H]3CCN(CCCC/C=C\\CC1)C[C@@]31C[C@@H]3/C=C\\CCCCN3[C@H]12", "cell line": "BT-549", "technique": "neutral red", "time": "48 h", "IC50": "0.88 µg/mL"}
{"Compound": "COc1c2c(cc3c1OCO3)[C@]13C=C[C@H](OC)C[C@@H]1[N@](C2)C[C@H]3OC(=O)c1ccoc1", "cell line": "MOLT-4", "technique": "WST-1", "IC50": "> 10 µM"}
{"Compound": "COc1cccc2c1C(=O)c1c(O)c3c(c(O)c1C2=O)C[C@@](O)(C(=O)CO)C[C@@H]3O[C@H]1C[C@H](N)[C@H](O)[C@H](C)O1", "cell line": "BT-549", "time": "48 h", "IC50": "1.5 µg/mL"}
{"Compound": "N.N.[Cl][Pt][Cl]", "cell line": "MIA PaCa-2", "technique": "resazurin", "time": "72 h", "IC50": "5.9 µM"}
